Entries after “also recorded” stand apart in the source; their conditions may differ. Like-named read-outs stand apart in the source and are kept apart here.
What was measured:
[1] = tested on: L. amazonensis promastigotes; test: microscopy of promastigote morphology; format: cell-based, Leishmania amazonensis; conditions: compared to DMSO control; for increase in pear-shaped promastigotes: 48 h at the EC50 72h; for increase in flagella length: promastigotes, 24 h at the EC50 72h
L. amazonensis = test: paclitaxel EC50 72h for La; format: cell-based; conditions: Leishmania amazonensis, read-out: EC50 72h for La
[2] = tested on: L. amazonensis promastigotes and amastigotes; test: microscopy of cell division in L. amazonensis promastigotes and amastigotes; format: cell-based, Leishmania amazonensis; conditions: 48 h at the EC50 72h concentration; for increase in parasites in mid-cell division, promastigotes: compared to DMSO control
[3] = tested on: L. amazonensis axenic amastigotes; format: cell-based, Leishmania amazonensis; conditions: 24 h at the EC50 72h, densitometry of Western blots
[4] = tested on: purified L. tarentolae tubulin; test: turbidity tubulin polymerization assay, purified L. tarentolae tubulin; format: biochemical, Leishmania tarentolae; conditions: read-out: L. tarentolae tubulin polymerization EC50 (estimated); 3 mg/mL tubulin, A340, 30 °C
[5] = tested on: L. amazonensis promastigotes; test: alamarBlue assay, L. amazonensis promastigotes; format: cell-based, Leishmania amazonensis; conditions: read-out: Promastigote EC50 ± SE, 72 h
[6] = tested on: L. amazonensis intracellular amastigotes; format: cell-based, Leishmania amazonensis; conditions: read-out: intracellular amastigotes, EC50 ± SE
[7] = tested on: L. amazonensis axenic amastigotes; format: cell-based, Leishmania amazonensis; conditions: for EC50: Leishmania amazonensis, 72 h, read-out: EC50 ± SE
[8] = tested on: L. donovani axenic amastigotes; test: alamarBlue assay, L. donovani axenic amastigotes; format: cell-based, Leishmania donovani; conditions: read-out: L. donovani axenic amastigotes, EC50 ± SE, 72 h
How it was run: (§1)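 Axenic amastigotes were exposed to a compound dilution series and growth was measured with 10% alamarBlue, fluorescence at 530 nm excitation and 570 nm emission. Each plate held three technical replicates, with at least three biological repeats. Percent growth relative to untreated control was plotted against log10 concentration. EC50 per repeat was fitted by sigmoidal variable-slope nonlinear regression and reported as mean ± SE.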

[9] = tested on: purified L. tarentolae tubulin; test: chemical cross-linking with SW22 probe and competition, fluorescent tubulin band; format: binding, Leishmania tarentolae; conditions: for competition with SW22 probe for tubulin, fluorescent band: fully purified tubulin, competitor at 100-fold excess
[10] = tested on: blood-stage P. falciparum; test: Malaria SYBR green I fluorescence; format: cell-based, Plasmodium falciparum; conditions: read-out: P. falciparum EC50 ± SE, 3D7, MSF assay
[11] = tested on: blood-stage Trypanosoma brucei; test: CellTiter-Glo luminescent assay, T. brucei; format: cell-based; conditions: read-out: T. brucei EC50 ± SE
Neospora caninum = conditions: read-out: Neospora caninum EC50; cited from earlier work
[12] = tested on: L. tarentolae axenic amastigotes; test: alamarBlue assay, L. tarentolae axenic amastigotes; format: cell-based, Leishmania tarentolae; conditions: read-out: L. tarentolae axenic amastigotes EC50 ± SE
How it was run: as §1

[13] = tested on: Entamoeba histolytica trophozoite; conditions: cited from earlier work
Cryptosporidium parvum = conditions: read-out: Cryptosporidium parvum EC50; cited from earlier work
[14] = L. amazonensis intracellular amastigotes in RAW 264.7 cells, 72 h, luciferase

In the case of `CC(=O)O[C@H]1C(=O)[C@@]2(C)[C@H]([C@H](OC(=O)c3ccccc3)[C@]3(O)C[C@H](OC(=O)[C@H](O)[C@@H](NC(=O)c4ccccc4)c4ccccc4)C(C)=C1C3(C)C)[C@]1(OC(C)=O)CO[C@@H]1C[C@@H]2O` [paclitaxel], the “increase in pear-shaped promastigotes” value [1] is reported as 2 fold, the “increase in flagella length” value [1] is reported as ~ 1.5 fold and the EC50 (L. amazonensis) is reported as 0.76 ± 0.0083 µM. For the same molecule, the “increase in parasites in mid-cell division, promastigotes” value [2] was ~ 2 fold, the “proportion of cellular polymeric tubulin” value [3] was “significantly increased” and the EC50 [4] was 1.3 ± 0.1 µM.
In the case of `C#CCOc1ccc(C(=O)c2ccc(C(=O)Nc3cc(C)nn3-c3nc(C)c(CC)c(=O)[nH]3)cc2)cc1` [SW22, N-(1-(5-ethyl-4-methyl-6-oxo-1,6-dihydropyrimidin-2-yl)-3-methyl-1H-pyra-zol-5-yl)-4-(4-(prop-2-yn-1-yloxy)benzoyl) benzamide], the EC50 [5] is reported as 6.7 ± 0.053 µM and the CC50 (RAW 264.7 cells) is reported as 1.3 ± 0.042 µM.
Work on `N#Cc1nc(-c2ccccc2)oc1S(=O)(=O)c1ccc(Cl)cc1` [MMV676412] yielded an EC50 [6, 14] greater than 2 µM.
For `C[C@]1(COc2ccc(N3CCC(Oc4ccc(OC(F)(F)F)cc4)CC3)cc2)Cn2cc([N+](=O)[O-])nc2O1` [delamanid], the EC50 [7] was 0.031 ± 0.0035 µM.
In the case of `CC(C)(C)[C@H]1CC[C@H](CC2=C(O)C(=O)c3ccccc3C2=O)CC1` [buparvaquone], the EC50 [7] is reported as 0.012 ± 0.0011 µM.
`CCc1c(C)nc(-n2nc(C)cc2NC(=O)c2ccc(F)c(Cl)c2)[nH]c1=O` [SW41] gave an EC50 [5] of 0.78 ± 0.029 µM, an EC50 [8] of 0.31 ± 0.038 µM and a CC50 (RAW 264.7 cells) of 2.4 ± 0.1 µM. For the same molecule, the EC50 [6, 14] was 0.22 ± 0.013 µM.
`C[C@@H]1[C@H](O)[C@@H](C)/C=C/C=C/C=C/C=C/C=C/C=C/C=C/[C@H](O[C@@H]2O[C@H](C)[C@@H](O)[C@H](N)[C@@H]2O)C[C@@H]2O[C@](O)(C[C@@H](O)C[C@@H](O)[C@H](O)CC[C@@H](O)C[C@@H](O)CC(=O)O[C@H]1C)C[C@H](O)[C@H]2C(=O)O` [amphotericin B, reference compound] gave an EC50 [7] of 0.053 ± 0.0044 µM and an EC50 ([6]; Leishmania amazonensis, RAW264.7, 72 h) of 0.065 ± 0.026 µM.
In the case of `CSc1ccccc1C(=O)Oc1cc(C)nc(-n2nc(C)cc2N)n1` [SW10], the EC50 [5] is reported as greater than 50 µM, the “dimming of the fluorescent tubulin band in presence of competitor” value ([9]; L. tarentolae tubulin still including some additional proteins, SW22 probe) is reported as “No apparent dimming” and the “competition with SW22 probe for tubulin, fluorescent band” value [9] is reported as “no apparent competition”. For the same molecule, the CC50 (RAW 264.7 cells) was greater than 10 µM and the “antileishmanial activity (in words)” value ([7]; L. amazonensis) was “essentially inactive; also recorded: nearly inactive”.
For `CCCCCCCCCCCCCCCCOP(=O)([O-])OCC[N+](C)(C)C` [miltefosine], the “increase in pear-shaped promastigotes” value [1] was “did not affect”, the “increase in flagella length” value [1] was “did not affect” and the “effect on L. amazonensis cell division” value [2] was “did not affect L. amazonensis cell division”. For the same molecule, the EC50 [7] was 1.2 ± 0.28 µM.
In the case of `CC(=O)Oc1ccccc1C(=O)Nc1ncc([N+](=O)[O-])s1` [nitazoxanide], the EC50 [7] is reported as 0.59 ± 0.1 µM.
For `CCc1c(C)nc(-n2nc(C)cc2NC(=O)c2ccccc2SC)[nH]c1=O` [MMV676477], the EC50 [5] was 2.4 ± 0.035 µM, the “competition with SW22 probe for tubulin, fluorescent band” value [9] was “significantly dimmer” and the EC50 [10] was 0.42 ± 0.019 µM. The EC50 [8] was 1.3 ± 0.21 µM, the “increase in pear-shaped promastigotes” value [1] was 2 fold and the “increase in flagella length” value [1] was ~ 1.5 fold. The CC50 (RAW 264.7 cells) was 2.2 ± 0.41 µM, the EC50 [11] was 0.19 ± 0.0087 µM and the “increase in parasites in mid-cell division, promastigotes” value [2] was ~ 2 fold. For the same molecule, the EC50 (Neospora caninum) was 0.013 µM, the EC50 [12] was 0.011 ± 0.0013 µM and the “Entamoeba histolytica trophozoite proliferation at 10 μM” value [13] was 56%. The EC50 (Cryptosporidium parvum) was 0.22 µM, the “proportion of cellular polymeric tubulin” value [3] was “significantly increased” and the EC50 [6, 14] was 0.5 ± 0.02 µM. It also gave an EC50 [4] of 0.5 ± 0.1 µM.

From article PMC8059355 (ACS infectious diseases, 2020)
